The entries come from a sample that favours hits as a whole.
DYRK1A inh = inhibitors of rat Dyrk1A kinase. Q63470. ADP-Glo luminescence, NFATc1 peptide. inhibition, % at 12.5 µM. 310,000 tested, 0.43% active. AID 504441; in the data active means inhibition above about 50%
STK33 kinase inh = human STK33 kinase inhibition; purified STK33, MBP phosphorylation, ADP-Glo luminescence; inhibition, % at 10 µM; 320,000 tested, 0.073% active; AID 2661; Q9BYT3;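 active means inhibition at or above 25%, using the most active replicate where run in duplicate; inactive means inhibition below 25%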
GSK3 alpha inh = human GSK-3 alpha kinase inhibition; inhibition, % at 10 µM; P49840; ADP-Glo luminescence, 60 min; 320,000 tested, 0.1% active;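 active means more than half of replicates show inhibition above 20%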;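 further: GST-tagged GSK-3 alpha with peptide substrate and 25 µM ATP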
CDK5 p35 inh = blocks human CDK5/p35 kinase activity | Recombinant CDK5/p35, ADP-Glo luminescence, 60 min | inhibition, % at 10 µM | AID 488839 | 330,000 tested, 0.01% active;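 active means highest replicate inhibition of at least 50% and at least 75% of replicates reaching 50%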
Target sequence (Q00535 whole entry, looked up): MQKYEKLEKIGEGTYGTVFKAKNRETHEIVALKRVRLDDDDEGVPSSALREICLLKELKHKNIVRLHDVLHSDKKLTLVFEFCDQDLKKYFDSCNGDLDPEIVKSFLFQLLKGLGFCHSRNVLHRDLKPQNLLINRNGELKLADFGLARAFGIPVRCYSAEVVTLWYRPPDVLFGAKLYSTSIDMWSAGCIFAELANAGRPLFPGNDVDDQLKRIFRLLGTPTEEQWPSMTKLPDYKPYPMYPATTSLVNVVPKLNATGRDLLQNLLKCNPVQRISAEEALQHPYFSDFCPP
Target sequence (Q15078 whole entry, looked up): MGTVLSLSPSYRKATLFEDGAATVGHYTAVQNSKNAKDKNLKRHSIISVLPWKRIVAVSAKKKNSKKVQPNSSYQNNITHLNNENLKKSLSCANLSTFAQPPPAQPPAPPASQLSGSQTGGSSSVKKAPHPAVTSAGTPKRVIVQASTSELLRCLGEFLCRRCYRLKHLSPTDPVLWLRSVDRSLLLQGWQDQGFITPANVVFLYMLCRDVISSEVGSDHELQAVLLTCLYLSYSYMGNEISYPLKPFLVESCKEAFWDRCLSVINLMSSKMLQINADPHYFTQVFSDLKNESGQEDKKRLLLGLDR
GSK3B inh = human GSK3beta kinase inhibition. P49841. GST-GSK3beta kinase, ADP-Glo luminescence, 60 min; hits give low values. activity score (negative = inhibition), % at 10 µM. 300,000 tested, 0.038% active. AID 2097;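 active means more than half of replicate wells score below -50%, meaning over 50% inhibition versus plate controls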
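test system = GST-tagged human GSK3beta kinase, cell-free | reagent = 25 µM ATP with peptide substrate | dosing = one dose of 10 µM per compound | schedule = 60 min reaction, RT | detection = luminescent ADP-Glo measurement of ADP formed | control set = DMSO neutral wells and GW8510 at 20 µM as positive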
Dyrk1A artifact = interferes with ADP-Glo luciferase readout without Dyrk1A. AC50, µM (series often up to 12 µM). 1,300 tested, under 10 active. shares compounds with DYRK1A inh. AID 588348. ADP-Glo luciferase artifact assay, no Dyrk1A, luminescence;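 active means fitted half-maximal dose AC50 no more than ten times the top valid tested dose, with luminescence dropping as dose rises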
Of the large screens only hits and unclear results are named; the others gave an inactive call (follow-up assays come after a bar, where shown).

COc1ccc(/C=C/C(=O)Nc2cccc(C(C)=O)c2)cc1	DYRK1A inh 56 | Dyrk1A artifact inactive
CCOC(=O)C1=C(C)NC2=C(C(=O)CCC2)C1c1cccs1 (stereo unspecified)	none
O=C(/C=C/c1ccccc1)Nc1cccc(C(=O)NC2CC2)c1	DYRK1A inh 63 (no result: STK33 kinase inh, GSK3 alpha inh, GSK3B inh) | Dyrk1A artifact inactive
O=C(Cc1cccc(NC(=O)C2CCCN(C(=O)CCc3ccccc3)C2)c1)Nc1cccc(C(=O)N2CCCCC2)c1 (stereo unspecified)	none (no result: STK33 kinase inh, GSK3 alpha inh, GSK3B inh)
Cc1ccccc1C(=O)N1CCN(c2ccc(NC(=O)c3cccc(OC(C)C)c3)cc2)CC1	DYRK1A inh 60 | Dyrk1A artifact inactive
